Measurements from ChEMBL document CHEMBL3525985, “Regiospecificity and stereospecificity of human UDP-glucuronosyltransferases in the glucuronidation of estriol, 16-epiestriol, 17-epiestriol, and 13-epiestradiol” (Drug Metab Dispos, 2013).
Each block holds one molecule with its values, some of them ahead of it.

Legend:
Format in all cases: ADME
[1] = target: T1, UDP-glucuronosyltransferase 1A3 (Homo sapiens, UniProt P35503); assay: Drug metabolism assessed as recombinant human C-terminal His-tagged UGT1A3-mediated 17-epiestriol-3-glucuronide formation at 200 uM after 15 to 60 mins by HPLC analysis in presence of UDPGA; details: recombinant enzyme
T1 sequence (P35503 whole entry): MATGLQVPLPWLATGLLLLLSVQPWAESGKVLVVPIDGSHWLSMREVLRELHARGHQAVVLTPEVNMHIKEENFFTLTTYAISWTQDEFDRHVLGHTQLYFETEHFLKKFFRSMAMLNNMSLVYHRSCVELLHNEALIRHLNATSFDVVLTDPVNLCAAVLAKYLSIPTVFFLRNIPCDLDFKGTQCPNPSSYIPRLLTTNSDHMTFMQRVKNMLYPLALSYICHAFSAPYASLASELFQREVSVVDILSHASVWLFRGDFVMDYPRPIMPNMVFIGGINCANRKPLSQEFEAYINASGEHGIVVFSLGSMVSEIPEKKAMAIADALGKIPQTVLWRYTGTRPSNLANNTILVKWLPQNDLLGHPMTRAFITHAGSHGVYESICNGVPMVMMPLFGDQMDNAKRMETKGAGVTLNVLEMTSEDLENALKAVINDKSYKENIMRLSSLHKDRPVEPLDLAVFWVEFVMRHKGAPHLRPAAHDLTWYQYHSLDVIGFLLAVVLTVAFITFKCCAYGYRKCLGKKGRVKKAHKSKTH
Outline: (§1)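 Screening at a single substrate concentration of 200 μM, in triplicate. The reaction used 5 or 50 µg of UGT-enriched insect cell membranes in 50 mM phosphate pH 7.4 with 10 mM MgCl₂ and 5 mM UDPGA, 10% final DMSO. Incubation was 15–60 min at 37°C. Perchloric acid stopped the reaction and supernatants were analysed by HPLC. Controls lacked UDPGA. Rates were normalized to relative UGT expression level.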

[2] = target: T2, UDP-glucuronosyltransferase 2B17 (Homo sapiens, UniProt O75795); assay: Drug metabolism assessed as recombinant human C-terminal His-tagged UGT2B17-mediated 13-epiestradiol-3-glucuronide formation at 200 uM after 15 to 60 mins by HPLC analysis in presence of UDPGA; details: recombinant enzyme; outline: as §1
T2 sequence (O75795 whole entry): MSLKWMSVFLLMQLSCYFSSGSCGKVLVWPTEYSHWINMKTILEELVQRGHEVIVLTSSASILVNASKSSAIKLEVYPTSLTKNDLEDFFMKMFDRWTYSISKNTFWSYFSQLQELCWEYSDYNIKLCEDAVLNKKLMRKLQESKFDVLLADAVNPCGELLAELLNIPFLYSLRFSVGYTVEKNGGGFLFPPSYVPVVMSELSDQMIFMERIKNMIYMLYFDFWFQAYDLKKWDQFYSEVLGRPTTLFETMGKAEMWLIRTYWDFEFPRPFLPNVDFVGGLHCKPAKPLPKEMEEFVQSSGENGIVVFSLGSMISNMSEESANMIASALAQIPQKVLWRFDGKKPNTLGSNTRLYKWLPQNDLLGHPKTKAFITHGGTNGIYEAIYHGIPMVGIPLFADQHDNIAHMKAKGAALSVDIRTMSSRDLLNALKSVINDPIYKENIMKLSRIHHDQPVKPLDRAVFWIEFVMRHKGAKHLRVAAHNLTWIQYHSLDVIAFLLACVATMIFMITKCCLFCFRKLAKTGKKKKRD

Liver microsome [3] = assay: Drug metabolism in human liver microsomes assessed as 16-epiestriol-16-glucuronide formation after 15 to 60 mins by Michaelis-Menten equation analysis in presence of UDPGA
Outline: (§2)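 Pooled human liver microsomes (30 donors), 0.5 or 10 µg, with alamethicin at 5% of total protein. Incubated with 50 mM phosphate pH 7.4, 10 mM MgCl₂, 5 mM UDPGA and 10% DMSO for 15–60 min at 37°C. Each glucuronide regioisomer quantified by HPLC, in triplicate, with substrate consumption at or below 10%.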

[4] = target: T3, UDP-glucuronosyltransferase 1A8 (Homo sapiens, UniProt Q9HAW9); assay: Drug metabolism assessed as recombinant human C-terminal His-tagged UGT1A8-mediated estradiol-3-glucuronide formation at 200 uM after 15 to 60 mins by HPLC analysis in presence of UDPGA; details: recombinant enzyme; outline: as §1
T3 sequence (Q9HAW9 whole entry): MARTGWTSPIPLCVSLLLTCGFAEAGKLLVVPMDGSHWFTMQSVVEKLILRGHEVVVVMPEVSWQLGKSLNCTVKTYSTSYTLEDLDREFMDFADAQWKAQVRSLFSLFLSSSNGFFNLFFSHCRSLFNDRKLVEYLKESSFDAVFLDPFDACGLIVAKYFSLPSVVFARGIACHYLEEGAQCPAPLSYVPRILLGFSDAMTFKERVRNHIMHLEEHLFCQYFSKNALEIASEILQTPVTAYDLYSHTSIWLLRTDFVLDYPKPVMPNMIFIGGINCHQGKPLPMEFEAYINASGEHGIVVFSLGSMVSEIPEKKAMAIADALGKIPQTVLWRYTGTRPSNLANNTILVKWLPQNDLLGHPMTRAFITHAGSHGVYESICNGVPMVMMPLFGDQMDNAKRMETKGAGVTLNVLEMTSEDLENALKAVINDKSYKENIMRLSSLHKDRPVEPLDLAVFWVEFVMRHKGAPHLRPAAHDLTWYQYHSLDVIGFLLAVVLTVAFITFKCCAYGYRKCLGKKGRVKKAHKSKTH

Liver microsome [5] = assay: Drug metabolism in human liver microsomes assessed as estriol-16-glucuronide formation after 15 to 60 mins by Michaelis-Menten equation analysis in presence of UDPGA; outline: as §2
[6] = target: T4, UDP-glucuronosyltransferase 1A1 (Homo sapiens, UniProt P22309); assay: Drug metabolism assessed as recombinant human C-terminal His-tagged UGT1A1-mediated estriol-3-glucuronide formation at 200 uM after 15 to 60 mins by HPLC analysis in presence of UDPGA; details: recombinant enzyme; outline: as §1
T4 sequence (P22309 whole entry): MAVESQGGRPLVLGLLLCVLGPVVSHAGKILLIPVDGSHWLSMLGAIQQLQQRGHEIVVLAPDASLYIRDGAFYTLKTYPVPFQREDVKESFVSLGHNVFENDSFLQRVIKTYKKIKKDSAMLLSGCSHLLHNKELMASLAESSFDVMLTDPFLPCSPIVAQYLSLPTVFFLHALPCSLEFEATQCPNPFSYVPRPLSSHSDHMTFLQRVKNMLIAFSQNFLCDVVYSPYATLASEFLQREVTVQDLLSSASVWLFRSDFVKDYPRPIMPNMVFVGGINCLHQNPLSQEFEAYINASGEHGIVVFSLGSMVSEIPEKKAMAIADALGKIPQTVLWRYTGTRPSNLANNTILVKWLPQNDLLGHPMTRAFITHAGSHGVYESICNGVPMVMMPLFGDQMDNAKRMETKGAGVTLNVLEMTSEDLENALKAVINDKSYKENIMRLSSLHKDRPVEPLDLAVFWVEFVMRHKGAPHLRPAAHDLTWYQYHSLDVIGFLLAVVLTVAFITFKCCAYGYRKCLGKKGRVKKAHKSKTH

Structure (SMILES): C[C@]12CC[C@@H]3c4ccc(O)cc4CC[C@H]3[C@@H]1C[C@@H](O)[C@H]2O
Drug metabolism [1]: metabolite_detected

Structure (SMILES): C[C@@]12CC[C@@H]3c4ccc(O)cc4CC[C@H]3[C@@H]1CC[C@@H]2O
Drug metabolism [2]: metabolite_detected

Structure (SMILES): C[C@]12CC[C@@H]3c4ccc(O)cc4CC[C@H]3[C@@H]1C[C@H](O)[C@@H]2O [EPIESTRIOL]
Km (Liver microsome [3]): 33 µM
Vmax (Liver microsome [3]): 8011 pmol/min/mg

Now from value to molecule:

Drug metabolism [4]: metabolite_detected
Structure (SMILES): C[C@]12CC[C@@H]3c4ccc(O)cc4CC[C@H]3[C@@H]1CC[C@@H]2O [ESTRADIOL]

Km (Liver microsome [5]): 13 µM
Vmax (Liver microsome [5]): 4347 pmol/min/mg
Drug metabolism [6]: metabolite_detected
Structure (SMILES): C[C@]12CC[C@@H]3c4ccc(O)cc4CC[C@H]3[C@@H]1C[C@@H](O)[C@@H]2O [ESTRIOL]
